Key:
Format in all cases: functional
M19-MEL = experiment: Tested in vitro for cytotoxicity in M19-MEL cell line of Melanoma; details: Homo sapiens, read-out: Log TGI (converted)
Summary of the method: (§1)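 Compounds dissolved in DMSO, then diluted 500-fold into aqueous medium. The resulting aqueous solutions or suspensions were added to the cultured human tumour cell lines, and the cells were exposed for 48 h. Growth was read colorimetrically in one of two ways: a metabolic assay in which viable cells reduce a tetrazolium salt to a formazan dye, or a protein stain for total cellular protein.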

DMS-114 = experiment: Tested in vitro for cytotoxicity in DMS114 cell lines; details: Homo sapiens; summary of the method: as §1
CCRF-CEM [1] = experiment: Tested in vitro for cytotoxicity in CCRF-CEM cell lines; details: Homo sapiens; summary of the method: as §1
SR = experiment: Tested in vitro for cytotoxicity in SR cell line of Leukemia; details: Homo sapiens, read-out: Log TGI (converted)
Summary of the method: (§2)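 Compounds dissolved in DMSO and diluted 500-fold into aqueous medium; aliquots of the resulting solutions or suspensions added to cultured human tumor cells for 48 h. Growth read colorimetrically, either by tetrazolium reduction to formazan by viable cells or by protein staining of total cellular protein.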

COLO 205 = experiment: Tested in vitro for cytotoxicity in COLO 205 cell lines; details: Homo sapiens; summary of the method: as §1
HCT-116 = experiment: Tested in vitro for cytotoxicity in HCT116 cell line of Colon Cancer; details: Homo sapiens, read-out: Log TGI (converted); summary of the method: as §1
LXFL 529 = experiment: Tested in vitro for cytotoxicity in LXFL-529 cell line of Non-Small Cell Lung Cancer; details: Homo sapiens, read-out: Log TGI (converted); summary of the method: as §1
RXF 631 = experiment: Tested in vitro for cytotoxicity in RXF-631 cell line of Renal cancer; details: Homo sapiens, read-out: Log TGI (converted); summary of the method: as §1
CCRF-CEM [2] = experiment: Tested in vitro for cytotoxicity in CCRF-CEM cell line of Leukemia; details: Homo sapiens, read-out: Log TGI (converted); summary of the method: as §1
NCI-H522 = experiment: Tested in vitro for cytotoxicity in NCI-H522 cell line of Non-Small Cell Lung Cancer; details: Homo sapiens, read-out: Log TGI (converted); summary of the method: as §1
RPMI-8226 = experiment: Tested in vitro for cytotoxicity in RPMI-8226 cell line of Leukemia; details: Homo sapiens, read-out: Log TGI (converted); summary of the method: as §1
UACC-257 = experiment: Tested in vitro for cytotoxicity in UACC-257 cell line of Melanoma; details: Homo sapiens, read-out: Log TGI (converted); summary of the method: as §2
SF-268 = experiment: Tested in vitro for cytotoxicity in SF-268 cell line of CNS cancer; details: Homo sapiens, read-out: Log TGI (converted); summary of the method: as §1
HCC 2998 = experiment: Tested in vitro for cytotoxicity in HCC2998 cell line of Colon Cancer; details: Homo sapiens, read-out: Log TGI (converted); summary of the method: as §1
HOP-18 = experiment: Tested in vitro for cytotoxicity in HOP-18 cell line of Non-Small Cell Lung Cancer; details: Homo sapiens, read-out: Log TGI (converted); summary of the method: as §1
M14 = experiment: Tested in vitro for cytotoxicity in M14 cell line of Melanoma; details: Homo sapiens, read-out: Log TGI (converted); summary of the method: as §1
HT-29 = experiment: Tested in vitro for cytotoxicity in HT-29 cell line of Colon Cancer; details: Homo sapiens, read-out: Log TGI (converted); summary of the method: as §1
CAKI-1 [3] = experiment: Tested in vitro for cytotoxicity in CAKI-1 cell line of Renal cancer; details: Homo sapiens, read-out: Log TGI (converted); summary of the method: as §1
Malme-3M = experiment: Tested in vitro for cytotoxicity in MALME-3M cell line of Melanoma; details: Homo sapiens, read-out: Log TGI (converted); summary of the method: as §1
UO-31 = experiment: Tested in vitro for cytotoxicity in UO-31 cell line of Renal cancer; details: Homo sapiens, read-out: Log TGI (converted); summary of the method: as §2
CAKI-1 [4] = experiment: Tested in vitro for cytotoxicity in CAKI-1 cell lines; details: Homo sapiens; summary of the method: as §1
A498 = experiment: Tested in vitro for cytotoxicity in A498 cell line of Renal cancer; details: Homo sapiens, read-out: Log TGI (converted); summary of the method: as §1
DLD-1 = experiment: Tested in vitro for cytotoxicity in DLD-1 cell line of Colon Cancer; details: Homo sapiens, read-out: Log TGI (converted); summary of the method: as §1
U-251 = experiment: Tested in vitro for cytotoxicity in U251 cell line of CNS Cancer; details: Homo sapiens, read-out: Log TGI (converted); summary of the method: as §2
SK-MEL-2 = experiment: Tested in vitro for cytotoxicity in SK-MEL-2 cell line of Melanoma; details: Homo sapiens, read-out: Log TGI (converted); summary of the method: as §1
HCT-15 = experiment: Tested in vitro for cytotoxicity in HCT-15 cell line of Colon Cancer; details: Homo sapiens, read-out: Log TGI (converted); summary of the method: as §1
SN12C = experiment: Tested in vitro for cytotoxicity in SN12C cell line of Renal cancer; details: Homo sapiens, read-out: Log TGI (converted); summary of the method: as §2
HOP-62 = experiment: Tested in vitro for cytotoxicity in HOP-62 cell line of Non-Small Cell Lung Cancer; details: Homo sapiens, read-out: Log TGI (converted); summary of the method: as §1
SK-MEL-5 = experiment: Tested in vitro for cytotoxicity in SK-MEL-5 cell line of Melanoma; details: Homo sapiens, read-out: Log TGI (converted); summary of the method: as §2
UACC-62 = experiment: Tested in vitro for cytotoxicity in UACC-62 cell line of Melanoma; details: Homo sapiens, read-out: Log TGI (converted); summary of the method: as §2
K562 = experiment: Tested in vitro for cytotoxicity in K-562 cell line of Leukemia; details: Homo sapiens, read-out: Log TGI (converted); summary of the method: as §1

## COc1ccc2[nH]c3c(C)c4c(c(C)c3c2c1)CN(C)C=C4
M19-MEL
  TGI: 2.51 µM
DMS-114
  GI50: 0.525 µM
CCRF-CEM [1]
  GI50: 2.64 µM
SR
  TGI: 63.1 µM
COLO 205
  GI50: 1.32 µM
HCT-116
  TGI: 15.8 µM
LXFL 529
  TGI: 5.01 µM
RXF 631
  TGI: 25.1 µM
CCRF-CEM [2]
  TGI: 15.8 µM
NCI-H522
  TGI: 5.01 µM
RPMI-8226
  TGI: > 100 µM
UACC-257
  TGI: 20 µM
SF-268
  TGI: 0.631 µM
HCC 2998
  TGI: 12.6 µM
HOP-18
  TGI: 39.8 µM
M14
  TGI: 25.1 µM
HT-29
  TGI: 25.1 µM
CAKI-1 [3]
  TGI: 31.6 µM
Malme-3M
  TGI: 5.01 µM
UO-31
  TGI: > 100 µM
CAKI-1 [4]
  GI50: 20.1 µM
A498
  TGI: 63.1 µM
DLD-1
  TGI: 20 µM
U-251
  TGI: 1 µM
SK-MEL-2
  TGI: 10 µM
HCT-15
  TGI: > 100 µM
SN12C
  TGI: 0.794 µM
HOP-62
  TGI: 3.16 µM
SK-MEL-5
  TGI: 10 µM
UACC-62
  TGI: 20 µM
K562
  TGI: > 100 µM

— ChEMBL document CHEMBL1127574, “Design and synthesis of ellipticinium salts and 1,2-dihydroellipticines with high selectivities against human CNS cancers in vitro” (1994)
